This is an account of results in article PMC2193166 (The Journal of Experimental Medicine, 2000).

The test system of one test is human PMNs. In words: Human PMN chemotaxis, 48-well microchamber. In kind it is cell-based. The method in brief: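 Freshly isolated human PMNs were preincubated with vehicle or test compound (10 nM) for 30 min at 37°C and loaded at 5 × 10^4/well into the upper wells of a 48-well chamber fitted with an uncoated 5-μm polycarbonate membrane. The lower wells held peptide (1 nM), test compound, or vehicle (RPMI, 0.1% ethanol). After 60 min at 37°C, migrated cells were Diff-Quik stained and counted by light microscopy. Migration index was chemoattractant over vehicle; three donors.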

A further test has as its system PMNs. The test can be described thus: Direct binding of ^125I-labeled MHC binding peptide with PMNs. The arrangement: species or system human. The conditions noted are these: n = 3, data not shown.
Another test has as its target B/A254 (Homo sapiens, UniProt P25090+Q15722). In words: ^3H-LTB4 binding, B/A254-transfected HEK293 cells.
Another test deals with T1, ALXR (Homo sapiens, UniProt P25090).
T1 sequence (P25090 1-351): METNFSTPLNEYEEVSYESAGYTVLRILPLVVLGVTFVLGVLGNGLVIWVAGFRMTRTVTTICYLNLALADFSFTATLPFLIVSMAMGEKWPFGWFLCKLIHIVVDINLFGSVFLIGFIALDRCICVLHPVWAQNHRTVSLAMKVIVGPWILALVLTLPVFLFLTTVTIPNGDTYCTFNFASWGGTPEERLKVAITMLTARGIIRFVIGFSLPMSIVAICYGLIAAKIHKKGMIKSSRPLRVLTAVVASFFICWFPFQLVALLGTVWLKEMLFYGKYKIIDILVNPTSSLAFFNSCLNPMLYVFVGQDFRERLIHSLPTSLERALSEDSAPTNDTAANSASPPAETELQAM
The note with it: cited from earlier work.

No end group written: not given here. *: point of attachment. 125I = [125I]*

Take “^125I-labeled peptide: MHC binding peptide iodinated at the Tyr residue (MY(125I)FINILTL)”: in the test on human PMNs, the “PMN chemotaxis (in words)” value is listed as “did not promote PMN chemotaxis”. For the same compound, the “specific binding to PMNs” value in the test on PMNs is “nor did it show specific binding”.

As for `CCCCC/C=C\C[C@@H](O)/C=C/C=C\C=C\[C@@H](O)CCCC(=O)O` [^3H-LTB4, [5,6,8,9,11,12, 14,15-^3H]-LTB4], the “specific ^3H-LTB4 binding (in words)” value on B/A254 was “failed to specifically bind”.

serum amyloid protein A [SAA]: on ALXR, the “concentration required to evoke responses” value was “micromolar”.
